According to ChEMBL document CHEMBL1126554, “Synthesis of novel modified dipeptide inhibitors of human collagenase: beta-mercapto carboxylic acid derivatives” (J Med Chem, 1993):
pIC50: −log10 of the molar value.

Target: T1, Interstitial collagenase (Homo sapiens, UniProt P03956)
T1 sequence (P03956 whole entry): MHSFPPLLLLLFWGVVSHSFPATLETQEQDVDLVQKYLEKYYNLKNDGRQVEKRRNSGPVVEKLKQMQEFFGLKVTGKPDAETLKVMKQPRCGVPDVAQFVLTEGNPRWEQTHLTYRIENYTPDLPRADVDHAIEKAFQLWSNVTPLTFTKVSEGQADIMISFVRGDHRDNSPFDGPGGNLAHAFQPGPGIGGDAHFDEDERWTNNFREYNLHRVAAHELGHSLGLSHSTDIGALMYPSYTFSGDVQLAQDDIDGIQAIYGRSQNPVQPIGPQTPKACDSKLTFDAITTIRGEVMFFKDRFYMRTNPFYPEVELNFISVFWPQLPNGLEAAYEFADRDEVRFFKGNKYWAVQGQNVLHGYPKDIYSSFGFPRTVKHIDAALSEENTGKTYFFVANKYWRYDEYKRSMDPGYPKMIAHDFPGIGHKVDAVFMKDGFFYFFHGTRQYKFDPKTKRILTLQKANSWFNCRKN
Assay: Inhibition of rat skin type I collagen degradation by purified human lung fibroblast collagenase without beta-mercaptoethanol
Procedure, shortened: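 β-Mercaptoethanol omitted. Enzyme was trypsin-activated, semipurified collagenase from WI-38 fibroblast culture supernatants. Compounds sonicated into MeOH, serially diluted. Collagen 3H- or 14C-acetylated, 100 μg/tube, added to tubes cooled to 4 °C. Incubated 37 °C for 1000 min, centrifuged 12 000 rpm for 15 min at 4 °C. Soluble supernatant peptides counted by liquid scintillation.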

First: CNC(=O)[C@H](Cc1c[nH]c2ccccc12)NC(=O)[C@H](CC(C)C)[C@@H](S)CC(=O)OC
Second: CNC(=O)[C@H](Cc1c[nH]c2ccccc12)NC(=O)[C@H](CC(C)C)[C@H](CC(=O)OC)SS[C@@H](CC(=O)OC)[C@@H](CC(C)C)C(=O)N[C@@H](Cc1c[nH]c2ccccc12)C(=O)NC
The pIC50 of the first is 1.83 log units higher: 7.68 for the first, 5.85 for the second. The first is the more potent here.

Target: T1, Interstitial collagenase
Assay: Inhibition of radiolabeled rat skin type I collagen degradation by purified human lung fibroblast collagenase.
Procedure, shortened: (§1)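 Trypsin-activated, semipurified enzyme from WI-38 lung fibroblast culture supernatants. 3H- or 14C-acetylated collagen (100 μg/tube) added at 4 °C, then 37 °C for 1000 min. Spun 12 000 rpm, 15 min, 4 °C. Supernatant peptides counted by scintillation. Enzyme set for 70% degradation.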

CNC(=O)[C@H](Cc1ccc(OC)cc1)NC(=O)[C@H](CC(C)C)[C@@H](S)CC(=O)O and CNC(=O)[C@H](Cc1ccc(OC)cc1)NC(=O)[C@H](CC(C)C)[C@@H](S)CC(N)=O are within 0.2 log units of each other in pIC50: 7.60 for the first, 7.64 for the second.

CNC(=O)[C@H](Cc1ccc(OC)cc1)NC(=O)[C@H](CC(C)C)[C@@H](S)CC(=O)N1CCN(C)CC1 and CNC(=O)C[C@H](S)[C@@H](CC(C)C)C(=O)N[C@@H](Cc1ccc(OC)cc1)C(=O)NC are within 0.2 log units of each other in pIC50: 6.92 for the first, 6.84 for the second.

First: CNC(=O)[C@H](Cc1ccc(OC)cc1)NC(=O)[C@H](CC(C)C)[C@@H](S)CC(=O)NCC(=O)OC(C)(C)C
Second: CNC(=O)[C@H](Cc1ccc(OC)cc1)NC(=O)[C@H](CC(C)C)[C@@H](S)CC(=O)OC(C)(C)C
The pIC50 of the first is 1.45 log units lower: 6.55 for the first, 8.00 for the second.

CNC(=O)[C@H](Cc1ccc(OC)cc1)NC(=O)[C@H](CC(C)C)[C@@H](S)CC(=O)NCC(=O)O and CNC(=O)[C@H](Cc1ccc(OC)cc1)NC(=O)[C@H](CC(C)C)[C@@H](S)CC(=O)NCC(N)=O are within 0.2 log units of each other in pIC50: 7.57 for the first, 7.49 for the second.

Compared with CNC(=O)[C@H](Cc1ccc(OC)cc1)NC(=O)[C@H](CC(C)C)[C@H](CC(=O)OC)SC(C)=O, CNC(=O)[C@H](Cc1ccc(OC)cc1)NC(=O)[C@H](CC(C)C)[C@@H](S)CC(=O)NC(CC(C)C)C(=O)O (some centres undefined) is 1.28 log units lower in pIC50: 7.36 for the first, 6.08 for the second. The first is the more potent here.

First: CNC(=O)[C@H](Cc1ccc(OC)cc1)NC(=O)[C@H](CC(C)C)[C@@H](S)CC(=O)NC(CC(C)C)C(=O)OC(C)(C)C (some centres undefined)
Second: CNC(=O)[C@H](Cc1ccccc1)NC(=O)[C@H](CC(C)C)[C@@H](S)CC(=O)OC
The pIC50 of the first is 2.69 log units lower: 6.01 for the first, 8.70 for the second. The second is the more potent here.

Compared with CNC(=O)[C@@H](NC(=O)C(CC(C)C)C(S)CC(=O)OC)C(C)OCc1ccccc1 (stereo in doubt; 57ab), COC(=O)C[C@H](S)[C@@H](CC(C)C)C(=O)N[C@@H](Cc1ccccc1)C(N)=O (stereo in doubt; 58cd) is 1.80 log units lower in pIC50: 8.52 for the first, 6.72 for the second. The first is the more potent here.

Work on CNC(=O)[C@@H](NC(=O)C(CC(C)C)C(S)CC(=O)OC)C(C)OCc1ccccc1 (stereo in doubt; 57cd) yielded a pIC50 of 7.89.

Target: T1, Interstitial collagenase
Assay: Inhibition of rat skin type I collagen degradation by purified human lung fibroblast collagenase
Procedure, shortened: as §1, with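 “supernatants. Compounds sonicated into MeOH and serially diluted; some runs had β-mercaptoethanol at 9.6×10^-5 M final.” for “supernatants.”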

Going from CNC(=O)[C@H](Cc1c[nH]c2ccccc12)NC(=O)[C@H](CC(C)C)[C@@H](S)CC(=O)OC to CNC(=O)[C@H](Cc1c[nH]c2ccccc12)NC(=O)[C@@H](CC(C)C)[C@H](S)CC(=O)OC, the pIC50 falls from 8.60 to 7.92 (0.68 log units). The first is the more potent here.

Compared with CNC(=O)[C@H](Cc1ccc(OC)cc1)NC(=O)C(CC(C)C)C(C)S (some centres undefined), CNC(=O)[C@H](Cc1c[nH]c2ccccc12)NC(=O)C(CC(C)C)C(S)CC(=O)OC (stereo in doubt; 56b) is 1.68 log units lower in pIC50: 7.77 for the first, 6.09 for the second.

CNC(=O)[C@H](Cc1c[nH]c2ccccc12)NC(=O)[C@H](CC(C)C)[C@H](CC(=O)OC)SS[C@@H](CC(=O)OC)[C@@H](CC(C)C)C(=O)N[C@@H](Cc1c[nH]c2ccccc12)C(=O)NC and CNC(=O)[C@H](Cc1c[nH]c2ccccc12)NC(=O)[C@H](CC(C)C)[C@H](CC(=O)OC)SC(C)=O are within 0.2 log units of each other in pIC50: 7.66 for the first, 7.72 for the second.

For CNC(=O)[C@H](Cc1c[nH]c2ccccc12)NC(=O)C(CC(C)C)C(S)CC(=O)OC (stereo in doubt; 56c), the pIC50 was 6.14.
